From ChEMBL document CHEMBL1155530, “Identification of aryl 2-aminoimidazoles as biofilm inhibitors in Gram-negative bacteria” (Bioorg Med Chem Lett, 2010) come the findings set out here.

The structures appear in SMILES notation. Activity calls are given as the source filed them. The rule behind the calls is not given here.

As usually defined, the IC50 is the concentration needed to halve the response being measured. Low readings indicate greater potency, high ones weaker potency. One may read the inhibition as the percentage by which the read-out fell short of the control. A lower inhibition goes with little suppression.

For series [1], the system named is Pseudomonas aeruginosa. Nature of the series: Dispersion of Pseudomonas aeruginosa PA14 established biofilm at 100 uM after 24 hrs by crystal violet reporter assay. Format: functional, organism-based. A general note: In a reporter assay the amount or activity of a reporter protein is the signal.
For series [2], the system named is Escherichia coli. The series can be described thus: Inhibition of Escherichia coli biofilm formation after 24 hrs by crystal violet reporter assay. Format: functional, organism-based. Summed up:
(§1)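 Biofilm formation measured by crystal violet reporter assay. Each compound was first screened at 100 µM. Compounds giving >95% inhibition then went to dose-response studies to derive IC50. Values are means of three or more experiments.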

Series [3] deals with Pseudomonas aeruginosa. Nature of the series: Inhibition of Pseudomonas aeruginosa PA14 biofilm formation after 24 hrs by crystal violet reporter assay. Format: functional, organism-based. The note with it: PA14, 24 h. Summed up:
as §1

Series [4] deals with Escherichia coli. Nature of the series: Dispersion of Escherichia coli established biofilm at 50 uM after 24 hrs by crystal violet reporter assay. Format: functional.
The subject of series [5] is Acinetobacter baumannii. Nature of the series: Inhibition of Acinetobacter baumannii biofilm formation after 24 hrs by crystal violet reporter assay. Format: functional, organism-based. An outline of the steps: as §1
Series [6] concerns Acinetobacter baumannii. The series can be described thus: Dispersion of Acinetobacter baumannii established biofilm at 100 uM after 24 hrs by crystal violet reporter assay. Format: functional.
Series [7] concerns Escherichia coli. Nature of the series: Toxicity in Escherichia coli assessed as inhibition of planktonic growth at IC50 concentration measured up to 24 hrs. The conditions noted are these: in vivo. Format: organism-based.
Series [8] deals with Escherichia coli. The series can be described thus: Inhibition of Escherichia coli biofilm formation at 100 uM after 24 hrs by crystal violet reporter assay. Format: functional. An outline of the steps: as §1
Series [9] concerns Pseudomonas aeruginosa. The series can be described thus: Inhibition of Pseudomonas aeruginosa PA14 biofilm formation at 100 uM after 24 hrs by crystal violet reporter assay. Format: functional. The note with it: PA14, 24 h. Summed up: as §1
For series [10], the system named is Acinetobacter baumannii. Nature of the series: Inhibition of Acinetobacter baumannii biofilm formation at 100 uM after 24 hrs by crystal violet reporter assay. Format: functional. An outline of the steps:
as §1

In the case of `Nc1ncc(-c2cccc(NC(=O)CCC3CCCC3)c2)[nH]1`, the result with Pseudomonas aeruginosa [1] was inactive. Also, 47 µM corresponded to half-maximal inhibition in the series with Escherichia coli [2] (IC50).
Regarding `CCCCCCC(=O)Nc1ccc(-c2cnc(N)[nH]2)cc1`, in the series with Pseudomonas aeruginosa [1], the outcome was inactive. In addition, the IC50 in the series with Pseudomonas aeruginosa [3] is 16.8 µM.
Take `CCCCCCC(=O)Nc1cccc(-c2cnc(N)[nH]2)c1`: in the series on Pseudomonas aeruginosa [1], the outcome was inactive. In the series with Pseudomonas aeruginosa [3], the IC50 was 39.4 µM.
As to `CCCCCc1ccc(C(=O)Nc2ccc(-c3cnc(N)[nH]3)cc2)cc1`, the outcome in the series on Pseudomonas aeruginosa [1] was inactive. Moreover, inhibition in the series with Escherichia coli [2] was half-maximal at 39.4 µM (IC50).
Consider `Cl.Nc1ncc(-c2ccc(NC(=O)/C=C/c3ccccc3)cc2)[nH]1`, for which, in the series with Escherichia coli [4], the Activity is 67%. Also, the outcome in the series on Pseudomonas aeruginosa [1] was inactive. In the series with Escherichia coli [2], this compound yielded an IC50 of 16.3 µM.
Consider `CCCCCCCCCC(=O)Nc1ccccc1-c1cnc(N)[nH]1.Cl`, for which 43 µM corresponded to half-maximal inhibition with Acinetobacter baumannii [5] (IC50). The compound also had an Activity in the series on Acinetobacter baumannii [6] of 40%. In addition, the result in the series with Pseudomonas aeruginosa [1] was inactive.
In the case of `CCCCCc1ccc(C(=O)Nc2cccc(-c3cnc(N)[nH]3)c2)cc1`, the result with Pseudomonas aeruginosa [1] was inactive. In the series on Escherichia coli [2], the half-inhibitory concentration (IC50) stood at 16.5 µM.
Consider `Cl.Nc1ncc(-c2ccc(NC(=O)c3cc(F)cc(F)c3)cc2)[nH]1`, for which the Activity entry in the series with Escherichia coli [7] is on record as “Non-toxic”; with Escherichia coli [4] it was 51%. Besides, in the series with Pseudomonas aeruginosa [1], the outcome was inactive. Also, the IC50 in the series on Escherichia coli [2] came to 5.2 µM; in the series with Pseudomonas aeruginosa [3], 27.6 µM.
Regarding `Nc1ncc(-c2cccc(NC(=O)c3cc(F)cc(F)c3)c2)[nH]1`, the inhibition at 100 µM was 64% in the series on Escherichia coli [8] and under 5% in the series with Pseudomonas aeruginosa [9]. The result in the series on Pseudomonas aeruginosa [1] was inactive.
For `Nc1ncc(-c2ccc(-n3cc(-c4cc(F)cc(F)c4)nn3)cc2)[nH]1`, the inhibition at 100 µM is 35% in the series on Escherichia coli [8], under 5% in the series with Pseudomonas aeruginosa [9] and 21% in the series on Acinetobacter baumannii [10].
Consider `Nc1ncc(-c2ccccc2NC(=O)c2cc(F)cc(F)c2)[nH]1`, for which the inhibition at 100 µM in the series with Escherichia coli [8] and in the series with Pseudomonas aeruginosa [9] was under 5% each time. The outcome in the series on Pseudomonas aeruginosa [1] was inactive.
As for `Nc1ncc(-c2cccc(NC(=O)C34CC5CC(CC(C5)C3)C4)c2)[nH]1`, the result in the series on Pseudomonas aeruginosa [1] was inactive. In the series on Escherichia coli [2], the IC50 was 43.4 µM.
